{
  "source": "ChEMBL document CHEMBL1212715",
  "about": "“Ligand-directed tosyl chemistry for protein labeling in vivo” (Nat Chem Biol, 2009)",
  "key": {"Jurkat": {"test_system": "Jurkat", "assay": "Cytotoxicity against in human Jurkat cells after 18 hrs by MTT assay", "assay_type": "cell-based", "procedure,_shortened": "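Jurkat cells, maintained in RPMI 1640 with 10% FBS at 37 °C under 5% CO2, were treated at 4 × 10^6 cells per 1 mL serum-free RPMI 1640 with probe (4 µM) at 37 °C for 18 h. Viability was read by MTT assay.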"}, "[1]": {"molecular_target": "Peptidyl-prolyl cis-trans isomerase FKBP1A (Homo sapiens) (UniProt P62942)", "sequence (P62942 whole entry)": "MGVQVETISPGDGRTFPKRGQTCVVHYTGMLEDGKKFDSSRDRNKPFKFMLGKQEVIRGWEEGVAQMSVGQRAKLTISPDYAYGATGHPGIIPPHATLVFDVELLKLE", "assay": "Binding affinity to human FKBP12 in Jurkat cells at 11 uM after 24 hrs using anti-human FKBP12 antibody", "assay_type": "cell-based", "settings": "4 uM, in the assay text read “at 4 uM after 18 hrs” for “at 11 uM after 24 hrs”"}, "[2]": {"molecular_target": "Carbonic anhydrase 2 (Mus musculus) (UniProt P00920)", "assay": "Binding affinity to endogenously expressed carbonic anhydrase2 in Slc:ICR mouse using syreptavidin-horseradish peroxidase conjugate by Western blot analysis", "procedure,_shortened": "(§1)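 Male SPF Slc:ICR mice, 8 weeks old, received the biotin probe intravenously (100 µM in 0.5 mL PBS), and tail-vein blood was drawn at 4, 8 and 20 h. For ex vivo runs, EDTA-treated whole blood was diluted two-fold in PBS and held with 5 µM probe, ±500 µM EZA, at 35 °C for 20 h. Lysis used NP-40 buffer with 0.5 mM EZA, followed by 15% SDS-PAGE and PVDF blotting. Biotin was detected with SAv-HRP chemiluminescence; the membrane was reprobed with anti-mouse CAII plus anti-goat IgG-HRP.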"}, "[3]": {"molecular_target": "Carbonic anhydrase 2 (Mus musculus) (UniProt P00920)", "assay": "Binding affinity to endogenously expressed carbonic anhydrase2 in Slc:ICR mouse using anti-mouse CA2 antibody by Western blot analysis", "procedure,_shortened": "as §1"}, "[4]": {"assay": "Toxicity in human RBC assessed as hemolysis", "assay_type": "cell-based", "settings": "erythrocyte"}, "[5]": {"molecular_target": "Carbonic anhydrase 2 (Homo sapiens) (UniProt P00918)", "assay": "Binding affinity to human 7-diethylaminocoumarin labelled carbonic anhydrase2 after 48 hrs by SDS-PAGE/fluorescence gel imaging", "procedure,_shortened": "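Purified human CAII (40 µM) was incubated with the Dc-tosyl reagent (80 µM) in 50 mM HEPES, pH 7.2, at 37 °C. Control reactions held EZA (400 µM) or GSH (10 mM). Samples were resolved by SDS-PAGE, read by in-gel fluorescence imaging, then stained with CBB.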"}, "[6]": {"molecular_target": "Carbonic anhydrase 2 (Homo sapiens) (UniProt P00918)", "assay": "Activity at human carbonic anhydrase2 assessed as hydrolysis of p- nitrophenyl acetate"}},
  "note": "Active and inactive are the calls of the source. No cut-off for these calls is given here.",
  "data": [
    {"smiles": "CCC(C)(C)C(=O)C(=O)N1CCCC[C@H]1C(=O)O[C@H](CCc1ccc(OC)c(OC)c1)c1cccc(OCC(=O)NCCNC(=O)c2cccc(S(=O)(=O)OCCOCCOCCNC(=O)CCCC[C@@H]3SC[C@@H]4NC(=O)N[C@@H]43)c2)c1", "values": [
      {"measurement": "Activity", "setting": "Jurkat", "result": "Non-toxic"},
      {"measurement": "Activity", "setting": "[1]", "result": "Active"}
    ]},
    {"smiles": "O=C(CCCC[C@@H]1SC[C@@H]2NC(=O)N[C@@H]21)NCCOCCOCCOS(=O)(=O)c1cccc(C(=O)NCCCCCNC(=O)c2ccccc2)c1", "values": [
      {"measurement": "Activity", "setting": "[2]", "result": "inactive"},
      {"measurement": "Activity", "setting": "[3]", "result": "inactive"}
    ]},
    {"smiles": "CCN(CC)c1ccc2cc(C(=O)NCCOCCOS(=O)(=O)c3cccc(C(=O)NCCCCCNC(=O)c4ccc(S(N)(=O)=O)cc4)c3)c(=O)oc2c1", "values": [
      {"measurement": "Activity", "setting": "[4]", "result": "Non-toxic"},
      {"measurement": "Activity", "setting": "[5]", "result": 75, "unit": "%"},
      {"measurement": "1/Km", "setting": "[6]", "result": 2.38, "unit": "×10² /M"}
    ]},
    {"smiles": "NS(=O)(=O)c1ccc(C(=O)NCCCCCNC(=O)c2cccc(S(=O)(=O)OCCOCCOCCNC(=O)CCCC[C@@H]3SC[C@@H]4NC(=O)N[C@@H]43)c2)cc1", "values": [
      {"measurement": "Activity", "setting": "[2]", "result": "Active"},
      {"measurement": "Activity", "setting": "[3]", "result": "Active"}
    ]}
  ]
}
